# Measurements of several laboratories.
# Protocols differ between the studies behind these lines.
SMILES,target or system,assay,test system,setting,endpoint,value
O=C(Cn1ccnc1[N+](=O)[O-])NCc1ccccc1,Trypanosoma cruzi,parasite growth,"Vero, TULAHUEN","72 h, intracellular, amastigote",IC50,2.23 µM
COc1ccc(NC(=O)Nc2cccc(-c3cn(Cc4ccc(Cl)cc4)nn3)c2)cc1,Huh-7,"cell growth or viability, CCK-8",,72 h,IC50,15.5 µM
CN1CCN(c2ncc(-c3ccc4c(Nc5ncccn5)cnnc4c3)cn2)CC1,Trypanosoma cruzi,parasite growth,C2C12,"intracellular, amastigote",EC50,> 10 µM
COc1ccc(NC(=O)Nc2ccc(-c3cn(Cc4ccc(Br)cc4)nn3)cc2)cc1,Huh-7,"cell growth or viability, CCK-8",,"50 µM, 72 h",viability,91.2%
O=C(NCc1cn(Cc2ccc(Br)cc2)nn1)Nc1ccc(Cl)cc1,Huh-7,"cell growth or viability, CCK-8",,"50 µM, 48 h",viability,88.2%
Cc1ccc(Nc2cnnc3ccc(-c4ccc(N5CCN(C)CC5)cc4)cc23)cn1,Trypanosoma cruzi,parasite growth,C2C12,"intracellular, amastigote",EC50,3.3 µM
COc1ccc(NC(=O)NCc2cn(Cc3ccc(Cl)cc3)nn2)cc1,Huh-7,"cell growth or viability, CCK-8",,"50 µM, 72 h",viability,99%
COc1ccc(Nc2cnnc3ccc(-c4cnc(N5CCCN(C)CC5)nc4)cc23)cc1Cl,Trypanosoma cruzi,parasite growth,C2C12,"intracellular, amastigote",EC50,0.93 µM
COc1ccc(NC(=O)Nc2ccc(-c3cn(Cc4cccc(Cl)c4)nn3)cc2)cc1,Huh-7,"cell growth or viability, CCK-8",,72 h,IC50,> 50 µM
O=C(Nc1cccc(-c2cn(Cc3ccc(Br)cc3)nn2)c1)Nc1ccccc1Br,Huh-7,"cell growth or viability, CCK-8",,"50 µM, 72 h",viability,10.8%
COc1ccc(NC(=O)NCc2cn(Cc3ccc(Br)cc3)nn2)cc1,Huh-7,"cell growth or viability, CCK-8",,"50 µM, 48 h",viability,87.2%
O=C(Nc1ccc(Cl)cc1)Nc1cccc(-c2cn(Cc3cccc(Cl)c3)nn2)c1,Huh-7,"cell growth or viability, CCK-8",,"50 µM, 72 h",viability,15%
COc1cc(C=O)ccc1OC1=C(Cl)C(=O)c2ccccc2C1=O,Alternaria alternata,"microbial growth, broth dilution",,,MIC,12 µg/mL
O=C(Nc1cccc(-c2cn(Cc3ccc(Cl)cc3)nn2)c1)Nc1ccccc1Br,Huh-7,"cell growth or viability, CCK-8",,"50 µM, 48 h",viability,53.1%
COc1ccc(NC(=O)Nc2cccc(-c3cn(Cc4cccc(Cl)c4)nn3)c2)cc1,Huh-7,"cell growth or viability, CCK-8",,"50 µM, 72 h",viability,10.8%
O=C(Nc1ccc(Cl)cc1)Nc1ccc(-c2cn(Cc3ccc(Br)cc3)nn2)cc1,Huh-7,"cell growth or viability, CCK-8",,"50 µM, 48 h",viability,98.4%
Cc1ccc(Nc2cnnc3cc(-c4ccc(N5CCN(C)CC5)cc4)ccc23)cn1,Trypanosoma cruzi,parasite growth,C2C12,"intracellular, amastigote",EC50,1.3 µM
O=C(Cn1ccnc1[N+](=O)[O-])NCc1ccccc1,Trypanosoma cruzi,parasite growth,,"24 h, trypomastigote",IC50,1.04 µg/mL
CN1CCN(c2ccc(-c3ccc4c(Nc5ncccn5)cnnc4c3)cc2)CC1,Trypanosoma cruzi,parasite growth,C2C12,"intracellular, amastigote",EC50,2.6 µM
Cc1ccccc1Cn1cc(-c2cccc(NC(=O)Nc3ccc(F)cc3)c2)nn1,Huh-7,"cell growth or viability, CCK-8",,"50 µM, 72 h",viability,12.5%
COc1ccc(Nc2cnnc3ccc(-c4cnc(N5CCN(C)CC5)nc4)cc23)cc1Cl,Trypanosoma cruzi,parasite growth,C2C12,"intracellular, amastigote",EC50,5.7 µM
O=C(NCc1cn(Cc2ccc(Br)cc2)nn1)Nc1ccccc1Br,Huh-7,"cell growth or viability, CCK-8",,"50 µM, 48 h",viability,61.2%
COc1ccc(Nc2cnnc3ccc(-c4ccc(N5CCN(C)CC5)cc4)cc23)cc1Cl,Trypanosoma cruzi,parasite growth,C2C12,"intracellular, amastigote",EC50,2.4 µM
O=C(Nc1ccc(-c2cn(Cc3ccc(Cl)cc3)nn2)cc1)Nc1ccccc1Br,Huh-7,"cell growth or viability, CCK-8",,"50 µM, 72 h",viability,87.2%
